Bounds are passed on as bounds.

From ChEMBL document CHEMBL1687700, “Discovery of an Orally Efficacious Imidazo[5,1-f][1,2,4]triazine Dual Inhibitor of IGF-1R and IR” (ACS Med Chem Lett, 2010) come the findings set out here.

Series [1] is described as follows: Cmax in CD-1 mouse plasma at 25 mg/kg, po administered as single dose. More on the design: dose 25 mg/kg, route oral. The series is classed as ADME, organism-based.
Series [2] can be described thus: Permeability of the compound by PAMPA assay at pH 7.4. The series is classed as ADME. The note with it: read-out: permeability. The method, boiled down:
(§1)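 Parallel artificial membrane permeability assay run at pH 5.0 and pH 7.4; permeability reported in nm/s.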
For orientation: In PAMPA a lipid-coated filter parts donor from acceptor wells.

Series [3] in a line: Oral bioavailability in CD-1 mouse at 25 mg/kg, po administered as single dose. Particulars: CD-1, mouse, in vivo. The series is classed as ADME, organism-based.
The nature of series [4]: Clearance in CD-1 mouse at 5 mg/kg, iv administered as single dose. The series is classed as ADME, organism-based. More on the design: dose 5 mg/kg, route intravenous. Particulars: in vivo.
The nature of series [5]: Volume of distribution at steady state in CD-1 mouse at 5 mg/kg, iv administered as single dose. Particulars: in vivo, read-out: Vdss. The series is classed as ADME, organism-based. More on the design: dose 5 mg/kg, route intravenous.
The nature of series [6]: Permeability of the compound by PAMPA assay at pH 5.0. Particulars: read-out: permeability. It is filed as ADME. Put shortly:
as §1

A short description of series [7]: Cmax in rhesus monkey at 30 mg/kg, po administered as single dose. The series is classed as ADME, organism-based, Macaca mulatta. More on the design: dose 30 mg/kg, route oral. The note with it: in vivo. The method, boiled down:
(§2)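 Rhesus monkey (male), single oral dose of the HCl salt in 40% w/v hydroxypropyl-β-cyclodextrin vehicle; median PK parameters reported; bioavailability referenced to a 5 mg/kg iv dose.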

Series [8] deals with NIH3T3. Description: Antitumor activity against mouse NIH/3T3 cells xenografted in CD-1 nu/nu mouse assessed as tumor growth inhibition at 10 mg/kg, po bid administered for 14 days. It is filed as functional. Particulars: NIH3T3, 336 h.
Series [9] relates to Mus musculus. The series can be described thus: Inhibition of human IGF1R phosphorylation in human GEO cells xenografted in CD-1 nu/nu mouse at 20 mg/kg, po administered once daily for 14 days. It is filed as functional. The note with it: CD-1, GEO, 336 h. The method, boiled down:
(§3)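 GEO xenografts dosed orally for 14 days (qd or bid); tumors removed after last dose, up to 24 h, for pIGF-1R and pIR content relative to vehicle controls; means ± SE.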
(A xenograft is tissue or cells of one species grown in another, often human tumour cells in immunodeficient mice.)

The subject of series [10] is Mus musculus. Description: Inhibition of human IGF1R phosphorylation in human GEO cells xenografted in CD-1 nu/nu mouse at 10 mg/kg, po bid administered for 14 days. It is filed as functional. Particulars: CD-1, GEO, 336 h. The method, boiled down:
as §3

A short description of series [11]: Plasma concentration in human GEO cells xenografted CD-1 nu/nu mouse at 10 mg/kg, po administered as single dose in 40% Trappsol upto 8 hrs. The series is classed as ADME, organism-based. Set-up: dose 10 mg/kg, route oral. Put shortly:
(§4)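 GEO xenograft mice given a single 10 mg/kg oral dose; tumors and plasma sampled over time; tumor pIGF-1R and pIR content expressed as percentage of vehicle-treated controls alongside plasma drug level; means ± SD.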

A short description of series [12]: Plasma protein binding in rat. Particulars: read-out: PPB (converted). It is filed as ADME, cell-free. Put shortly: (§5)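 Plasma protein binding determined by ultracentrifugation in mouse, rat and human plasma; percent bound reported.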
The test system of series [13] is Mus musculus. Description: Inhibition of IR phosphorylation in human GEO cells xenografted in CD-1 nu/nu mouse at 10 mg/kg, po administered as single dose in 40% Trappsol. The series is classed as functional. The note with it: CD-1, GEO. Put shortly: as §4
A short description of series [14]: Antitumor activity against human GEO cells xenografted in CD-1 nu/nu mouse assessed as tumor growth inhibition at 10 mg/kg, po bid administered for 14 days. The series is classed as functional. The note with it: 336 h, read-out: TGI. Put shortly: (§6)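 Nude mouse xenografts dosed orally (HCl salt in 40% w/v hydroxypropyl-β-cyclodextrin) once or twice daily for 14 days; tumor volume expressed as percentage of initial volume, mean ± SE; body weight monitored.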

A short description of series [15]: AUC in rhesus monkey at 30 mg/kg, po administered as single dose. It is filed as ADME, organism-based, Macaca mulatta. More on the design: dose 30 mg/kg, route oral. Particulars: plasma. Put shortly: as §2
Series [16] can be described thus: Oral bioavailability in CD-1 mouse at 25 mg/kg administered as single dose. It is filed as ADME, organism-based. Particulars: in vivo.
A short description of series [17]: Antitumor activity against human GEO cells xenografted in CD-1 nu/nu mouse assessed as tumor growth inhibition at 20 mg/kg, po administered once daily for 14 days. The series is classed as functional. Particulars: 336 h, read-out: TGI. The method, boiled down: as §6
Series [18] relates to Mus musculus. Description: Inhibition of human IGF1R phosphorylation in human GEO cells xenografted in CD-1 nu/nu mouse at 5 mg/kg, po bid administered for 14 days. It is filed as functional. Particulars: CD-1, GEO, 336 h. Put shortly:
as §3

Series [19] is described as follows: Oral bioavailability in rhesus monkey at 30 mg/kg administered as single dose. It is filed as ADME, organism-based, Macaca mulatta. Particulars: in vivo. The method, boiled down:
as §2

Series [20] in a line: AUC in CD-1 mouse at 25 mg/kg, po administered as single dose. The series is classed as ADME, organism-based. More on the design: dose 25 mg/kg, route oral. The note with it: plasma. Put shortly: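 Single oral dose of 25 mg/kg, given as the HCl salt in 40% w/v hydroxypropyl-β-cyclodextrin, to female mice. Plasma exposure is reported as AUC (ng h/mL), with median values given. CL and Vss come from a separate 5 mg/kg iv dose.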

For series [21], the system named is Mus musculus. Description: Inhibition of IR phosphorylation in human GEO cells xenografted in CD-1 nu/nu mouse at 5 mg/kg, po bid administered for 14 days. The series is classed as functional. Particulars: CD-1, GEO, 336 h. The method, boiled down:
as §3

The nature of series [22]: Plasma protein binding in human. The series is classed as ADME, cell-free. Particulars: read-out: PPB (converted). The method, boiled down:
as §5

The nature of series [23]: Plasma protein binding in mouse. The series is classed as ADME, cell-free. The note with it: read-out: PPB (converted). Put shortly: as §5
The subject of series [24] is Mus musculus. The series can be described thus: Inhibition of human IGF1R phosphorylation in human GEO cells xenografted in CD-1 nu/nu mouse at 10 mg/kg, po administered as single dose in 40% Trappsol after 16 hrs. The series is classed as functional. Particulars: CD-1, GEO. Put shortly: as §4
Series [25] can be described thus: Clearance in rhesus monkey at 5 mg/kg, iv administered as single dose. It is filed as ADME, organism-based, Macaca mulatta. Set-up: dose 5 mg/kg, route intravenous. Particulars: in vivo. The method, boiled down: (§7)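 Single 5 mg/kg iv dose used to derive clearance and Vss; median values reported per species (female rat, male rhesus monkey).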
Series [26] is described as follows: Cmax in CD-1 mouse at 25 mg/kg, po administered as single dose. More on the design: dose 25 mg/kg, route oral. The series is classed as ADME, organism-based. Particulars: in vivo.
Series [27] is described as follows: Volume of distribution at steady state in rhesus monkey at 5 mg/kg, iv administered as single dose. The series is classed as ADME, organism-based, Macaca mulatta. Set-up: dose 5 mg/kg, route intravenous. The note with it: in vivo, read-out: Vdss. The method, boiled down: as §7
The nature of series [28]: Antitumor activity against human GEO cells xenografted in CD-1 nu/nu mouse assessed as tumor growth inhibition at 5 mg/kg, po bid administered for 14 days. The series is classed as functional. The note with it: 336 h, read-out: TGI. Put shortly: as §6
Series [29] can be described thus: Plasma concentration in human GEO cells xenografted CD-1 nu/nu mouse at 10 mg/kg, po administered as single dose in 40% Trappsol after 16 hrs. Set-up: dose 10 mg/kg, route oral. The series is classed as ADME, organism-based. Put shortly: as §4
Series [30] relates to Mus musculus. Description: Inhibition of human IGF1R phosphorylation in human GEO cells xenografted in CD-1 nu/nu mouse at 10 mg/kg, po administered as single dose in 40% Trappsol upto 8 hrs. It is filed as functional. The note with it: CD-1, GEO. The method, boiled down:
as §4

Consider `Nc1ncnn2c1c(-c1ccc3ccc(-c4ccccc4)nc3c1F)nc2[C@H]1C[C@@H](N2CCN(C=O)CC2)C1`, for which the peak level in [1] (Cmax) was 3.1 µM. Also, the Papp came to 105 ×10⁻⁶ cm/s in series [2] and 20.4 ×10⁻⁶ cm/s in [6]. The bioavailability in series [3] was found to be 18%. This compound also yielded a clearance in series [4] of 7 mL/min/kg. The Vd in [5] turned out to be 1.2 L/kg.

Consider `C[C@]1(O)C[C@@H](c2nc(-c3ccc4ccc(-c5ccccc5)nc4c3F)c3c(N)ncnn32)C1.Cl`, for which the Cmax in [7] came to 10.8 µM; in [26] it was 35.2 µM. The inhibition in vivo at 10 mg/kg in series [8] was 100%; in [10], more than 70%; in [13], 50%; in [14] it was 91%; in [24], 50%; in series [30], more than 70%. Moreover, the figures for the inhibition in vivo at 20 mg/kg in [9] and in series [17] were more than 70% and 85%, respectively. In addition, in [11], the concentration at 8 h is more than 4 µM. The fraction unbound was 0.034 in series [12], 0.027 in [22] and 0.015 in [23]. The AUC in [15] was 31.4 µg·h/mL; in [20], 240 µg·h/mL. The bioavailability in [16] worked out at 100%; in series [19] it was 97%. Besides, the inhibition in vivo at 5 mg/kg in series [18] was 40%; in [21], 40%; in [28], 31%. Also, the clearance in series [25] came out at 15 mL/min/kg. In addition, the Vd in series [27] amounted to 0.55 L/kg. In [29], this compound registered a concentration at 16 h of 0.38 µM.

The term Cmax denotes the peak of the concentration-time curve. Usually bioavailability stands for dose-corrected exposure relative to a reference, in per cent. In general, clearance refers to the volume of plasma or blood freed of the substance per unit of time. The term AUC denotes concentration integrated over time.
